# Source: PubChem BioAssay
# Tb MetRS inh: T. brucei MetRS inhibitors, primary screen, biochemical, luminescence; purified T. brucei MetRS, ATP depletion, Kinase-Glo luminescence; AID 624268, 2012; hit rate 0.4% among 360,000; inhibition, % at 11.9 µM;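 active = inhibition above a per-plate cutoff of the control wells' mean inhibition plus 3 SD, cut at about 5.5% in these data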;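 note: 0% = DMSO wells median and 100% = median of wells with control inhibitor compound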
#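 Material: parasite MetRS enzyme / Replication: singlicate, one well per compound / Signal: luminescence of leftover ATP / Schedule: 2 h aminoacylation at 25 °C after 15 min preincubation / Medium: HEPES-MgCl2-KCl buffer plus DTT, spermine, BSA, pyrophosphatase / Doses: 11.9 µM single point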
# NPR1 activator: GC-A stimulated cGMP production enhancers – HEK293 GC-A cells, cGMP TR-FRET, EC30 ANP, primary screen | Atrial natriuretic peptide receptor 1 (Homo sapiens), P16066 | 0% at EC30 ANP, 100% saturating ANP | activation, % at 10 µM | hit rate 0.14% among 370,000 | AID 1671463, 2021; in the data active = activation above about 40%
# Target sequence (P16066 whole entry, looked up): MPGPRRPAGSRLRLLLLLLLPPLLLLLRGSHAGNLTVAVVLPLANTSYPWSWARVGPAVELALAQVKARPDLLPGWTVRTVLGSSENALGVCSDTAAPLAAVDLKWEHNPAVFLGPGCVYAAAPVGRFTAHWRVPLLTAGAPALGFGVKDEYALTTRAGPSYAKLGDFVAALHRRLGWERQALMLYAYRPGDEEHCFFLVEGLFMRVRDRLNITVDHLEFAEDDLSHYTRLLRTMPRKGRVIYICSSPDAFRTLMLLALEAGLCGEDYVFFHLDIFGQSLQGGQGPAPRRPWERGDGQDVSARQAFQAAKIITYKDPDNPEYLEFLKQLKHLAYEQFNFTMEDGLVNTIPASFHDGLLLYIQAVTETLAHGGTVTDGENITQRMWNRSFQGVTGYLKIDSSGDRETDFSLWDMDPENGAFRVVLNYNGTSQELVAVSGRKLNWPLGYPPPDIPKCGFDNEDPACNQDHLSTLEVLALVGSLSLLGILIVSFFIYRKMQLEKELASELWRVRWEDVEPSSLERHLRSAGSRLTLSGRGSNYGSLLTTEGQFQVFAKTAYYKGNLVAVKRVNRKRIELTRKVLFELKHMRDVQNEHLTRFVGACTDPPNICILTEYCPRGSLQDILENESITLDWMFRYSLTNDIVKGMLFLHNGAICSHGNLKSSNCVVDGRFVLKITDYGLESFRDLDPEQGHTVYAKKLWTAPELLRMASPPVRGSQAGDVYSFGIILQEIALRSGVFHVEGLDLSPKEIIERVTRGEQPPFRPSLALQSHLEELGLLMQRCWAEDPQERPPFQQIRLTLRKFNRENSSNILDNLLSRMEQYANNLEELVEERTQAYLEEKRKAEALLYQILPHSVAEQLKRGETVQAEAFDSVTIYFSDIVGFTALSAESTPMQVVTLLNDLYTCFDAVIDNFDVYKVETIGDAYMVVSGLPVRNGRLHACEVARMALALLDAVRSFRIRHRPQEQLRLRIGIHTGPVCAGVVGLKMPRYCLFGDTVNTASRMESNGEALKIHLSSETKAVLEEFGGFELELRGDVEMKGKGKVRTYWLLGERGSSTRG
# SKN-1 inh: suppressors of acrylamide-induced Pgst-4::GFP reporter in worms, primary screen, SKN-1 inhibitor project, whole organism, uHTS, GFP/RFP fluorescence ratio, strain VP596 | C. elegans VP596 Pgst-4::GFP/RFP ratio, 24 h | inhibition, % at 21.8 µM | hit rate 0.49% among 360,000;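 active = interference check ratio from 0.5 to 1.5 plus GFP to RFP signal ratio inhibition reaching or exceeding a fixed threshold, cut at about 30% in these data, passing the limit was not always enough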
# MT1-MMP act inh: blockers of MT1-MMP proenzyme processing, primary screen, HT1080 RFP-PRO-GFP cells, GFP/RFP fluorescence | GFP/RFP ratio fluorescence, overnight; percent of plate control window, DMSO zero | GFP/RFP ratio change, % at 20 µM | hit rate 0.061% among 360,000 | AID 651647, 2012;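 active = GFP/RFP ratio change of at least 30% with cell ATP level not reduced by more than half and red fluorescence within 50% of control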
#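 Test system: HT1080 RFP-PRO-GFP cells; Benchmarks: DMSO and RFP-L50D-GFP cell wells; Timing: cells overnight before dosing, compound overnight, 37 °C, 5% CO2; Compound: one 20 µM compound dose with 1% DMSO; Read-out: GFP/RFP fluorescence ratio.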
# NPR2 activator: human GC-B receptor activators, primary screen, HEK293 GC-B cells, cGMP TR-FRET, EC30 CNP; Atrial natriuretic peptide receptor 2 (Homo sapiens), P20594; 0% at EC30 CNP, 100% saturating CNP; activation, % at 10 µM; hit rate 0.11% among 370,000;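 active = activation at 10 µM reaching about 35% in either raw or pattern-adjusted values, limit read from the data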
# A1 inh: caspase 3/7 activation in MEF A1-2A-BIM cells, primary screen, A1 inhibitor project, cell-based, luminescence, HTS. hit rate 0.066% among 330,000. Caspase-Glo 3/7 luminescence, 3 h; percent of clofoctol response, vehicle zero. caspase activation, % (test concentration not listed);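 active = over half of replicate activation scores above 10%, or exactly half above 10 with the replicate mean above 10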
# * marks the source's active call; other numbers are inactive results; · = no result given. Only some compounds are listed: those with a hit (about 1.1% of all), similar ones and a draw of the others.
SMILES,Tb MetRS inh,NPR1 activator,SKN-1 inh,MT1-MMP act inh,NPR2 activator,A1 inh
COCCNc1nc2c(-c3cccc(C(F)(F)F)c3)nnn2c2ccccc12,0,39,19,0,42*,1
O=C(NCC1CC1)c1ccc2sc([C@H]3C[C@H](O)[C@@H](CO)O3)nc2c1,0,1,9,-7,0,·
C=CCN1C(=O)[C@H](CC(=O)NCc2ccc(OC)c(OC)c2)[C@@]2(C(=O)OCC)CCCC=C12,·,-2,·,·,4,·
O=C(Nc1ccccc1)Nc1nc2ncccn2c1-c1ccc(F)cc1,·,1,·,·,-4,·
O=C(C(=O)N1CCCC1)c1c[nH]c2ccccc12,1,-2,9,1,4,1
O=[N+]([O-])c1ccc(NCc2ccc(Cl)cc2)nc1,-1,-1,43*,4,-1,-1
Cc1cc(NS(=O)(=O)c2ccc(NC(=O)c3cc(-c4cccnc4)nc4ccc(Cl)cc34)cc2)no1,-1,0,37*,8,0,0
N#Cc1ccccc1,0,6,11,2,-7,1
O=C(CCN1CCN(c2ccccc2)CC1)c1ccc(Br)cc1,0,40*,6,-1,0,-1
C/C(C=NNC(=O)CSc1nnc(-c2ccc(Cl)cc2)n1-c1ccccc1)=C\c1ccccc1,·,-3,·,·,-2,·
N#CCC[C@@H]1CC[C@]2(CCCN(C(=O)c3cccnc3)C2)O1,·,4,·,·,-6,·
CCCOc1ccc(C(=O)Nc2ccc(Cl)cn2)cc1,-1,12,41*,1,1,0
Cn1c(=O)c2c(-c3ccccc3)n(-c3cccc(O)c3)cc2n(C)c1=O,0,-4,9,-10,-6,·
CCCc1ccc(Oc2cn[nH]c2-c2ccc(O)c(C)c2O)cc1,0,47*,24,-9,4,0
COCCCNC(=O)c1ccc2c(c1)NC(=O)C(C)(C)O2,·,5,·,·,-7,·
Cc1ccc(CNC2CCC23CCC(c2ccccc2)CC3)o1 (stereo not drawn),·,-4,·,·,-6,·
O=C(Nc1ccccc1)OCCCc1ccccc1,0,2,35*,2,1,-2
Cc1ccc(Nc2nc(N)c([N+](=O)[O-])c(NCc3ccco3)n2)cc1,0,41*,13,-5,18,0
COc1ccc(NC(=O)CNc2cc(S(=O)(=O)N3CCOCC3)ccc2NCC2CCCO2)cc1 (stereo not drawn),1,0,12,6,1,0
Clc1ccc(-c2cnc3ccccc3n2)cc1,-1,2,42*,5,-5,-7
Cc1ccc(NC(=O)c2cccs2)cc1NC(=O)c1ccco1,0,4,44*,1,-2,0
CCOc1ccc(CCNC(=O)c2cc3ccsc3n2C)cc1OC,·,-2,·,·,6,·
CN(C)c1ccc(N=Nc2nc3ccccc3n2C)cc1,-6,-13,62*,20,-5,-16
CCC1(C)CC2(CCCN(CCC(=O)c3ccccc3)C2)CCO1 (stereo not drawn),-1,43*,-4,0,-1,0
Cc1ccc(-c2nc(N)n(C(=O)c3cccnc3)n2)cc1,0,6,1,4,0,0
SMILES,Tb MetRS inh,NPR1 activator,SKN-1 inh,MT1-MMP act inh,NPR2 activator,A1 inh
CN1C2=NC(c3ccccc3)CC(=O)N2/C(=C\c2ccccc2)C1c1ccccc1C(F)(F)F (stereo not drawn),·,-36,·,·,-32,·
Fc1ccccc1-c1n[nH]c(=S)n1N=Cc1ccc(OCc2ccccc2)cc1,·,-3,·,·,1,·
CN[C@H]1C[C@H]2c3[nH]c4cccc(-c5cccc(F)c5)c4c3CCN2C(=O)[C@H]1[C@H](C)O,·,-5,·,·,-8,·
Cc1nc2ccccc2n1CCOc1ccccc1,0,3,-19,1,-1,2
COc1ccc(C(C(=O)NC2CCCCC2)N(Cc2cccs2)C(=O)Cc2c[nH]c3ccccc23)cc1 (stereo not drawn),0,-25,39*,-8,-9,0
COc1ccc(-c2csc3nc(-c4ccccc4OC)oc(=O)c23)cc1,0,42*,2,-4,6,0
CCCCCCCCN1C(=O)[C@@H](CC(=O)NCc2cccc3ccccc23)C[C@@]2(C(=O)OC)C1=C[C@H](COCc1ccccc1)O[C@@H]2C,·,0,·,·,6,·
C#Cc1cccc(OC[C@@H](O)CN2CCC(C(O)(c3ccccc3)c3ccccc3)CC2)c1,·,-17,·,·,-12,·
CC(C)C(C#CC1CC1)N(Cc1ccc2c(c1)OCO2)C(N)=NC(=O)/C=C/c1ccccc1 (stereo not drawn),·,-5,·,·,9,·
Cc1ccc(-c2nc(=S)c3c(n2CCN2CCOCC2)CC(C)(C)OC3)cc1,-1,-2,36*,-6,5,0
Nc1nc(Nc2ccccc2)nc(NCc2ccco2)c1[N+](=O)[O-],0,47*,7,-1,11,-1
CCOc1ccc(S(=O)(=O)N(C)C)cc1-c1nc2c(C(C)(C)C)nn(C)c2c(=O)[nH]1,0,58*,-1,3,68*,0
CCN1/C(=C/c2ccc3cccc(C)c3[n+]2CC)Sc2ccccc21,0,-1,49*,-222,6,0
COc1ccc(C(=O)C2CCN(c3ncnc4sccc34)CC2)cc1,·,4,·,·,-4,·
C[C@@H](NC(=O)c1ncn2c1c(=O)[nH]c1ccc(Br)cc12)c1ccccc1,1,20,-6,-1,40*,·
Cc1ccc2nc(-c3ccncc3)c(Nc3ccccc3)n2c1,1,-14,12,6,-9,0
Cc1cc(C)cc(Cn2ncc(Cl)c(Cl)c2=O)c1,·,-18,·,·,-14,6.7*
O=C(O)c1ccccc1-c1ccccc1C(=O)Nc1ccc2c(c1)oc(=O)c1ccccc12,0,-5,36*,1,-1,·
[O-]C1=N/[N+](=C/c2ccccc2Cl)CC1,0,3,35*,7,6,1
Cc1ccccc1CNc1ncnc2cc(Cl)ccc12,1,4,8,-3,15,1
O=C(c1ccc(Br)cc1)c1cc([N+](=O)[O-])ccc1N1CCOCC1,-1,-16,65*,1,4,1
O=c1c(Cl)c(Cl)cnn1Cc1ccccc1Cl,·,24,·,·,-2,8.3*
Cc1ccc(C(=O)CSC2=C(C#N)C(c3ccco3)C3=C(CC(C)(C)CC3=O)N2)cc1 (stereo not drawn),-1,4,28*,0,-2,0
